Measured values reported in ChEMBL document CHEMBL3632461 (J Med Chem, 2015).

Key:
[1] = biological target: T1, Myeloperoxidase (Homo sapiens) (UniProt P05164); test: (§1) Inhibition of peroxidase activity of MPO isolated from human polynuclear leukocytes using Amplex Red as substrate assessed as formation of resorufin measured every 20 secs by spectrophotometric analysis
T1 sequence (whole entry): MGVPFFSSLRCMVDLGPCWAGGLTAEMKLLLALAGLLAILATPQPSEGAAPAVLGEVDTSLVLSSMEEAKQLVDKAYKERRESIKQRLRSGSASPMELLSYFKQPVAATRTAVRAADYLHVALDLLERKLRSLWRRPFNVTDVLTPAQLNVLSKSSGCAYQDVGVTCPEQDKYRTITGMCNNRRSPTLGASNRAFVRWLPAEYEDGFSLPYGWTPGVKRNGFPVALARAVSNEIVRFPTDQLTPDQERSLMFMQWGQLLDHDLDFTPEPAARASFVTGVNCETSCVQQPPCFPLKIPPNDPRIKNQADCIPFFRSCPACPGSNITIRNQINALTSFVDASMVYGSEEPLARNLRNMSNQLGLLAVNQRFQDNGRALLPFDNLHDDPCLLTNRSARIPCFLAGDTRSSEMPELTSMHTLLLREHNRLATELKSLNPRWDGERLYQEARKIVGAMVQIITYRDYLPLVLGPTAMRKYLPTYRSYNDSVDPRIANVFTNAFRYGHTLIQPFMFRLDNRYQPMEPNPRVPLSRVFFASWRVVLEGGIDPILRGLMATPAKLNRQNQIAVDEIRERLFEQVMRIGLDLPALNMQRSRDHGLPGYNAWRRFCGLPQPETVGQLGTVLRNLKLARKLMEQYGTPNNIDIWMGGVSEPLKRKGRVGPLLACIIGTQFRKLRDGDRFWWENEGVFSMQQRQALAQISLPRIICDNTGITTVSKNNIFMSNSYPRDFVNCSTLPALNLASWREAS

[2] = test system: Liver microsome; test: Intrinsic apparent clearance in human liver microsomes; assay type: ADME
Procedure, shortened: (§2)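 Stability incubations in NADPH-supplemented human liver microsomes or cryopreserved human hepatocytes. Total apparent intrinsic clearance scaled from the in vitro half-life; microsomes reported per mg protein, hepatocytes per 10⁶ cells.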

[3] = test system: Hepatocyte; test: Intrinsic apparent clearance in human hepatocytes assessed per 10^6 cells; assay type: ADME, cell-based; procedure, shortened: as §2
[4] = Plasma clearance in Beagle dog at 1 mg/kg, iv and 3 or 5 mg/kg, po; assay type: ADME, organism-based, Canis lupus familiaris
Procedure, shortened: (§3)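 Male CD-1 mice (25−35 g), cannulated Wistar-Han rats (250 g), beagle dogs (12 kg) and cynomolgus monkeys (7 kg), fasted overnight and fed 1.0 or 2.0 h after dosing. iv 1 mg/kg in saline or 12% sulfobutyl ether β-cyclodextrin; po 3 or 5 mg/kg in 0.5% methylcellulose. Parameters calculated from plasma concentration−time data; mean ± SD for n = 3, individual values for n = 2.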

[5] = Volume of distribution at steady state in Wistar rat at 1 mg/kg, iv and 3 or 5 mg/kg, po; assay type: ADME, organism-based; details: in vivo, read-out: Vdss
Procedure, shortened: (§4)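 Male mice, rats, dogs and cynomolgus monkeys, fasted overnight, fed after dosing. Intravenous dose 1 mg/kg in saline or 12% sulfobutyl ether β-cyclodextrin; oral arm 3 or 5 mg/kg in 0.5% methylcellulose. Steady-state volume derived from plasma concentration−time data; mean ± SD for n = 3, individual values for n = 2.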

[6] = Volume of distribution at steady state in Beagle dog at 1 mg/kg, iv and 3 or 5 mg/kg, po; assay type: ADME, organism-based, Canis lupus familiaris; details: in vivo, read-out: Vdss; procedure, shortened: as §4
[7] = Elimination half life in Wistar rat at 1 mg/kg, iv and 3 or 5 mg/kg, po; assay type: ADME, organism-based; details: in vivo, read-out: beta t1/2 (converted); procedure, shortened: as §3
[8] = Elimination half life in Beagle dog at 1 mg/kg, iv and 3 or 5 mg/kg, po; assay type: ADME, organism-based, Canis lupus familiaris; details: in vivo, read-out: beta t1/2 (converted); procedure, shortened: as §3
[9] = Tmax in Wistar rat at 3 or 5 mg/kg, po; assay type: ADME, organism-based; details: in vivo
Procedure, shortened: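 Male animals (CD-1 mice 25−35 g, cannulated Wistar-Han rats 250 g, beagle dogs 12 kg, cynomolgus monkeys 7 kg), fasted overnight and fed 1.0 or 2.0 h after dosing, water ad libitum. Oral dose 3 or 5 mg/kg in 0.5% methylcellulose. Parameters calculated from plasma concentration−time data; mean ± SD for n = 3, individual values for n = 2.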

[10] = Oral bioavailability in Wistar rat at 3 or 5 mg/kg; assay type: ADME, organism-based; details: in vivo
Procedure, shortened: (§5)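 Male CD-1 mice, Wistar-Han rats, beagle dogs and cynomolgus monkeys, fasted overnight and fed after dosing. Given po at 3 or 5 mg/kg in 0.5% methylcellulose, with an iv reference dose of 1 mg/kg. Bioavailability derived from plasma concentration−time data; mean ± SD (n = 3) or individual values (n = 2).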

[11] = Oral bioavailability in Beagle dog at 3 or 5 mg/kg; assay type: ADME, organism-based, Canis lupus familiaris; details: in vivo; procedure, shortened: as §5
[12] = biological target: T2, Myeloperoxidase (Homo sapiens, UniProt P05164); test: as §1
T2 sequence (P05164 whole entry): T1 sequence (whole entry)

[13] = Fraction unbound in human plasma by equilibrium dialysis method; assay type: ADME, cell-free
Procedure, shortened: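 Fraction unbound in human plasma measured by equilibrium dialysis; mean of three individual determinations.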

| SMILES | pKinact [1] | CLH(app) [2] | CLH(app) [3] | clearance [4] | Vd [5] | Vd [6] | half-life [7] | half-life [8] | Tmax [9] | bioavailability [10] | bioavailability [11] | Ki [12] | fraction unbound [13] |
| --- | --- | --- | --- | --- | --- | --- | --- | --- | --- | --- | --- | --- | --- |
| COc1ccc(Cl)cc1-c1cc(=O)[nH]c(=S)n1CC(N)=O [PF-06282999] | 2.43 | < 8 µL/min/mg | < 6 µL/min | 3.39 mL/min/kg | 2.13 L/kg | 0.54 L/kg | 45 min | 132 min | 46.8 min | 86% | 75% | – | – |
| COc1ccc(-c2cc(=O)[nH]c(=S)n2CCO)c(OC)c1 | 2.34 | < 8 µL/min/mg | < 6 µL/min | 11.9 mL/min/kg | 0.82 L/kg | 1.33 L/kg | 15 min | 318 min | 78 min | 8% | 16% | 151 nM | 0.5 |
| COc1ccc(OC)c(-c2cc(=O)[nH]c(=S)n2CC(N)=O)c1 | 2.38 | < 8 µL/min/mg | < 6 µL/min | 7.07 mL/min/kg | 0.83 L/kg | 1.03 L/kg | 22.8 min | 168 min | 40.2 min | 61% | 100% | 347 nM | 0.6 |
| COc1ccc(-c2cc(=O)[nH]c(=S)n2CCN)c(OC)c1 | 2.61 | 8.8 µL/min/mg | 2.9 µL/min | 13.4 mL/min/kg | 3.71 L/kg | 3.66 L/kg | 66 min | 342 min | 22.8 min | 91% | 84% | 174 nM | 0.7 |
| COc1ccc(-c2cc(=O)[nH]c(=S)n2CC(N)=O)c(OC)c1 | 2.41 | < 8 µL/min/mg | < 6 µL/min | 1.31 mL/min/kg | 1.23 L/kg | 0.3 L/kg | 45.6 min | 204 min | 30 min | 76% | 31% | 372 nM | 0.5 |
